Many of the other results were omitted from the sample, so hits are more common in it than they were.
Lung fibro prol: blocks proliferation of human lung fibroblasts; LL 47 human lung fibroblast viability, ATP luminescence; stronger effect = lower value; viability, % at 10 µM; 1.1% of 85,000 active; AID 719;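 active = viability at or below 50% in the single dose screen; inactive = viability above 50%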;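 also: compound exposure lasted 72 h before the ATP readout; 100% = median luminescence of untreated cell-only wells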
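Assay system: human lung fibroblast line LL 47, low passage. Input: 1,150 fibroblasts seeded per well. Times: overnight cell rest, 72 h compound treatment at 37 °C. Evaluation: % viability of median cell-only signal. Technique: luminescent ATP detection, CellTiter-Glo. Control set: cell-only wells, no compound.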
HCT116 PTEN-null: PTEN-deleted cell growth suppression | viability, % at 10 µM | 1.2% of 140,000 active | HCT116 PTEN-null viability, CellTiter-Glo, 60 h; stronger effect = lower value;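 active = viability at or below a set limit, 4 SD under the median of all tested compounds, cut at about 3.7% in these data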;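 also: PTEN knockout HCT116 line with beta catenin targeted HCT116 as companion control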
HCT116 bCat-KO: beta-catenin-lacking colon tumor cell growth suppression; HCT116 beta-catenin knockout viability, CellTiter-Glo, 60 h; stronger effect = lower value; 1.5% of 140,000 active; viability, % at 10 µM; AID 818;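 active = viability at or under a set limit, the compound median less 4 SD, cut at about 6% in these data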;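 also: 0% = Hyamine 1622 control at 20 µM and 100% = untreated cell control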
H69AR inhibit: growth inhibitors of human H69AR lung tumor cells; 6% of 85,000 active; H69AR lung tumor viability, ATP luminescence, 72 h; stronger effect = lower value; viability, % at 10 µM; AID 598;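 active = viability at or below 40%; inactive = viability above 40%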;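 also: multidrug resistant small cell line overexpressing MRP-1 efflux transporter; 100% = mean luminescence of untreated control wells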
HUVEC prolif 384: blocks proliferation of human endothelial cells; AID 648; 1.1% of 86,000 active; HUVEC proliferation, CellTiter-Glo luminescence, 72 h; stronger effect = lower value; viability, % at 10 µM (by protocol);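 active = viability at or below 30%; inactive = viability above 30%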;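 also: 100% = median luminescence of DMSO-only cell control wells on each plate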
An asterisk follows results filed as active; / = no result shown; ! = a repeat was not active.

SMILES	Lung fibro prol	HCT116 PTEN-null	HCT116 bCat-KO	H69AR inhibit	HUVEC prolif 384
CC(/C=N/NC(=O)c1n[nH]c2c1CCC2)=C\c1ccccc1	46*	15	14	23*	36
Cc1cccc(-n2c(/C=C/c3ccc([N+](=O)[O-])o3)nc3ccccc3c2=O)c1	/	0.6*	0.8*	/	/
COC(=O)[C@@H]1[C@@H](C(=O)OC)C2(c3ccccc3-c3ccccc32)N(c2ccc(Cl)cc2)N1C#N	3.3*	1.2*	0.8*	0.7*	2.7*
CCC(C)n1c(O)c(/C=N/Nc2ccccc2)c(=O)[nH]c1=S (centres undefined)	/	87	85	/	/
CCOC(=O)c1c(C)n(Cc2ccccc2)c2ccc(OCC(O)CN3C(=O)CNC3=O)cc12 (centres undefined)	102	92	92	27*	86
C=CCN1C(=O)NC(=O)/C(=C/c2ccoc2)C1=O	/	100	100	/	/
CC/C(=C\C=C\[C@@H]1C=C[C@@H]2CCC[C@H]2[C@@H]1C(=O)c1ccc[nH]1)[C@@H]1O[C@@H]([C@@H](C)C(=O)O)CC[C@@H]1C	38*	27	19	15*	12*
CCCCn1c(O)c(C=NC2CC3CCC2(C)C3(C)C)c(=O)[nH]c1=O (centres undefined)	96	36	56	15*	98
CCN(CC)CC(O)c1ccc(C2CCCC2)cc1 (centres undefined)	/	83	71	/	/
COc1cc(/C=N/NC(=O)CN2CC(c3ccccc3)CC2=O)ccc1OC(=O)N(C)C (centres undefined)	/	112	100	/	/
C=CCn1c(O)c(C(C)=NCc2cc(OC)cc(OC)c2)c(=O)[nH]c1=O	48*	32	27	38*	26*
N=C1c2ccccc2CN1CC(=O)c1ccccc1	/	59	66	/	/
Nc1c(C(=O)NCCc2ccccc2)c2nc3ccccc3nc2n1CCN1CCOCC1	92	1.9*	1.7*	1.6*	55
COc1ccc(CCNC(=O)c2c(N)n(CCN3CCOCC3)c3nc4ccccc4nc23)cc1	79	0.3*	0.4*	22*	54
O=C(COc1ccc(Cl)cc1)N1CCN(C/C=C/c2ccccc2)CC1	80	66	68	27*	84
O=C1CCCN1c1ccc(S(=O)(=O)O)cc1 (tested in a mixture with another compound)	/	104	90	/	/
Cc1cc(C(=O)N=Nc2c(O)n(C)c3ccccc23)c(C)o1	/	74	68	/	/
Clc1ccc2c(c1)C(c1ccccc1Cl)=NCc1nnc(N3CCN(CCOc4ccccc4)CC3)n1-2	/	48	61	/	/
CN1CCC(N(C)c2nc(-c3ccc([N+](=O)[O-])cc3)nc3ccccc23)CC1	/	1.5*	1.5*	/	/
O=C(COc1ccccc1)N1CCN(C/C=C/c2ccccc2)CC1	94	80	82	65	91
CN1C2CCC1/C(=C/c1ccccn1)C(=O)/C2=C\c1ccccn1	/	1.8*	1.8*	/	/
O=C(O)c1c[nH]c2ccc(S(=O)(=O)N(CCCl)CCCl)cc12	105	115	96	103	93
Cc1cccc(N/N=C(\C(N)=O)C2=NC(C)(C)Cc3ccccc32)c1	/	59	64	/	/
Cc1ccc(N2C(=O)NC(=O)/C(=C\c3cnc(-c4ccccc4)nc3)C2=O)cc1	/	103	93	/	/
O=C(Cn1cc(C(=O)c2ccccc2F)c2ccccc21)NCc1ccco1	43*	88	99	112	74
SMILES	Lung fibro prol	HCT116 PTEN-null	HCT116 bCat-KO	H69AR inhibit	HUVEC prolif 384
C[C@@H]1C2C[C@@]34COC(=O)C3=CC=C[C@H]4[C@@]13C[C@H](c1ccoc1)O[C@@H]3O2	/	92	90	/	/
COC(=O)C[C@]1(C(=O)OC)CN(C#N)N(c2ccc(Cl)cc2)C12c1ccccc1-c1ccccc12	5.2*	1.2*	0.4*	0.6*	2.4*
Cc1ccc(-n2c(O)c(C=Nc3ccccc3N)c(=O)[nH]c2=O)cc1C	110	73	78	13*	99
CCN(CC)C1=NC(=[N+](CC)CC)c2ccccc21	99	8	8	90	62
Cc1ccc(-n2c(O)c(C=NCc3cccnc3)c(=O)[nH]c2=O)cc1C	95	107	99	89	86
CCCCn1c(N)c(C(=O)NCCN2CCOCC2)c2nc3ccccc3nc21	93	71	74	57	65
Nc1c2c(nc3sc4c(c13)CCCCC4)CCCC2	/	7	3.4*	/	/
FC(F)(F)c1ccc2c(c1)N(CCCN1CCN(CCCl)CC1)c1ccccc1S2	89	56	68	1.4*	37
CCC(C)NC(=O)c1c(N)n(Cc2ccc3c(c2)OCO3)c2nc3ccccc3nc12 (centres undefined)	/	1.4*	1.4*	/	/
Cc1ccc(-n2c(-c3cccs3)nc3ccccc3c2=O)cc1	/	74	87	/	/
O=C(Nc1ccc(Cl)cc1C(=O)c1ccccc1)c1ccc(Br)o1	/	47	39	/	/
O=C(N/N=C1/CN2CCC1CC2)c1cc2ccccc2cc1O	75	75	76	37*	108
CCCS(=O)(=O)N1CCC(C(=O)N2CCC3(CC2)OCCO3)CC1	42*	101	91	84	100
Cc1nnc2n1-c1ccc(Cl)cc1C(c1ccccc1)=NC2	91	/	/	106	74
CCOC(=O)c1c(C)n(Cc2ccc3c(c2)OCO3)c2ccc(O)cc12	94	84	82	94	82
CCCC(=O)c1c(O)[nH]c(=O)[nH]c1=O	101	90	104	99	102
Cn1c(O)c(C=NC2CC3CCC2(C)C3(C)C)c(=O)[nH]c1=O (centres undefined)	98	91	84	86	97
Cc1cc2c(C(C)C)c(O)c(O)c(C=O)c2c(O)c1-c1c(C)cc2c(C(C)C)c(O)c(O)c(C=O)c2c1O	28*!	1.9*!	4.8*	0.6*	3.0*
Cc1ccccc1C(O)(Cc1ccccc1)C1CN2CCC1CC2 (centres undefined)	71	0.3*	1.1*	42	48
O=C(CSC1c2ccccc2-c2ccccc21)N/N=C/c1ccccc1O	41*	12	9	18*	27*
CCOC(=O)C1CCN(C=C2C(=O)N(C)C(=S)N(C)C2=O)CC1	/	98	87	/	/
N=C(N)c1c(O)n(C2CCCCC2)c(=O)n(C2CCCCC2)c1=O	31*	13	30	1.1*	2.5*
CC12CCC(=O)C=C1CCC1C2CCC2(C)C(O)CCC12 (centres undefined)	98	93	88	97	29*
NC(=S)N/N=C/c1coc2ccccc2c1=O	/	74	95	/	/
C[C@H](O)[C@H]1CC[C@H]2[C@@H]3CCC4=CC(=O)CC[C@]4(C)[C@H]3CC[C@]12C	/	81	88	/	/
CCS(=O)(=O)N1CCC(C(=O)N2CCC3(CC2)OCCO3)CC1	115	104	97	104	108
Cc1c(/C=C2/CC3C4CC=C5CC(O)CCC5(C)C4CCC3(C)C2=O)cnn1C (centres undefined)	96	/	/	104	96

Screens as filed in PubChem.
